In article PMC10099425 (ACS Omega, 2023):

Legend:
[1] = cited from earlier work
[2] = Diffusion and permeability studies; format: in vitro ADME; settings: after 480 min, PBS pH 6.8, 37 °C, NAR 50 mg/mL in donor
[3] = Pharmacokinetic study after oral administration; format: in vivo, Wistar rats; settings: male, Wistar, rat, plasma, 50 mg/kg
Method in brief: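 Male Wistar rats (220–250 g, 10–12 weeks) were fasted overnight with water ad libitum (n = 6/group). They were dosed orally with the compound as a 0.5% w/v Na-CMC suspension or DES formulation. Retro-orbital blood was drawn at 0, 0.5, 2, 4, 6, 8, 12 and 24 h. Plasma was precipitated with acetonitrile (1:3) and assayed by isocratic C18 HPLC-DAD at 283 nm. Parameters came from PK software; mean ± SD.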

## C[C@@H]1O[C@@H](O[C@H]2[C@H](Oc3cc(O)c4c(c3)O[C@H](c3ccc(O)cc3)CC4=O)O[C@H](CO)[C@@H](O)[C@@H]2O)[C@H](O)[C@H](O)[C@H]1O [NAR (pure), 4′,5,7-trihydroxyflavanone 7-rhamnoglucoside]
[1]
  elimination half-life: 3.64 ± 3.0 h
[2]
  amount of NAR diffused: 30.78 ± 3.4 % w/v
[3]
  AUC(0-t): 226 ± 4.2 ng·h/mL
  Cmax: 31.2 ± 2.3 ng/mL
  MRT: 6.46 ± 1.7 h
  Tmax: 4.1 ± 0.6 h
  half-life: 3.43 ± 1.1 h
